From article PMC7790123 (Psychopharmacology, 2020)

Columns and labels:
rats = assay: Attentional set-shifting task; assay type: in vivo, rat; conditions: 15 mg/kg ip, male rats, dosed 1 h before testing, vs vehicle
Outline: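 Rats were handled 1 min at least three times in the week before testing. The test compound was suspended in 0.1% Tween80, 0.1% silicone antifoam and 1% methylcellulose in water and given ip at 5 mL/kg, 1 h before testing. Over four days: pre-habituation, habituation, training, then a single test of seven discriminations (SD, CD, CDR, ID, IDR, ED, EDR). The first four trials were unscored; criterion was six consecutive correct. Analysis: two-way repeated-measures ANOVA with Tukey post hoc.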

[1] = Drug concentration in free plasma and CSF after dosing; assay type: in vivo, rat; conditions: for Drug Concentration CSF: 15 mg/kg ip
Outline: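 After 1 h acclimation, rats received vehicle or test compound, suspended in 0.1% Tween80, 0.1% silicone antifoam and 1% methylcellulose in water, given ip at 5 mL/kg. At 1 or 4 h, rats were anaesthetised with isoflurane and sampled. Blood was spun at 2000 g, 4°C, 10 min for plasma. CSF and plasma were stored at −80°C, then compound levels were measured by LC-MS/MS.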

COMT = target: T1, COMT (Rattus norvegicus, UniProt P22734); assay: Frontal cortex microdialysis: DA, HVA and DOPAC in extracellular fluid; assay type: in vivo; conditions: 20 min samples for 2 h after dosing, vs vehicle
T1 sequence (P22734 44-264 limits assumed): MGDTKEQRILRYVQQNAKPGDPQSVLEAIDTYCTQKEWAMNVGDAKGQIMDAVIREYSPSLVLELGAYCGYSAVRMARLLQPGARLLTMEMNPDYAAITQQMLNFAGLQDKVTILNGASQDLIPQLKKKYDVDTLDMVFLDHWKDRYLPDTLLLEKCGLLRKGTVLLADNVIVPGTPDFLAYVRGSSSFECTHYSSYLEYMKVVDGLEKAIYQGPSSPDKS

[2] = male, rat, plasma (free, unbound concentration), intraperitoneal, 15 mg/kg

## Cc1ccc(C(=O)c2cc(O)c(O)c([N+](=O)[O-])c2)cc1 [Tolcapone, tolcapone]
rats
  ASST performance (trials to criterion), ED stage: improved ED stage performance
[1]; female rats, 4 h
  Drug Concentration CSF: BLQ
[1]; male rats, 1 h
  Drug Concentration CSF: BLQ
[1]; male rats, 4 h
  Drug Concentration CSF: BLQ
[1]; female, rat, plasma (free, unbound concentration), intraperitoneal, 15 mg/kg
  concentration at 4 h: 0.01 µM
[1]; [2]
  concentration at 1 h: 0.035 µM
  concentration at 4 h: 0.004 µM
COMT
  extracellular DOPAC concentration, frontal cortex: significantly increased DOPAC for the 40–120-min time points
  extracellular HVA concentration, frontal cortex: significantly decreased HVA for the 40–120-min time points
